Ecoli WT expand: growth inhibitors of wild-type E. coli, primary screen, strain BW25113, expanded library, OD600 | OD600 absorbance | growth inhibition, % at 100 µM | hit rate 0.15% among 98,000 | AID 710, 2007;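 active = growth inhibition above about 50% at one test dose, limit read from the data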;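 also: growth measured after 20 h incubation at 37 °C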
Ecoli tolC: growth inhibitors of E. coli tolC mutant, primary screen, strain BW25113 ΔtolC::kan, 384-well; OD615; growth inhibition, % at 10 µM (by protocol); hit rate 2.2% among 65,000; AID 573, 2007;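 active = growth inhibition at or above a cutoff equal to the mean over every tested compound plus 3 SD, cut at about 60% in these data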;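 also: growth measured after 20 h incubation at 37 °C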
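Test system: E. coli BW25113 ΔtolC::kan bacteria | Medium: Kanamycin-containing LB broth (50 µg/mL) | Dosing: One dose of 10 µM final | Times: 20 h incubation with compound, 37 °C | Detection: Optical density read at 615 nm | Read-out basis: Percent growth inhibition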
H69AR inhibit: proliferation blockers of H69AR lung cancer cells, primary screen, cell-based, human, 86K library. H69AR lung tumor viability, ATP luminescence, 72 h; active compounds read low. hit rate 6% among 85,000. AID 598, 2007. viability, % at 10 µM;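 active = viability at or below 40%; inactive = viability above 40%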;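 also: multidrug resistant small cell line overexpressing MRP-1 efflux transporter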
Jurkat viability: cytotoxicity toward Jurkat T cells, primary screen, cytotoxicity control, cell-based, Jurkat E6.1, 60K MLSMR library; hit rate 1.2% among 56,000; inhibition, % at 4 µM; Jurkat E6.1 viability, ATP luminescence, 48 h; AID 463, 2006;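 active = inhibition above the mean inhibition of all tested compounds plus 3 SD, cut at about 28% in these data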
Fibroblast inh: antiproliferative effect on LL 47 fibroblasts – human, LL 47 cells, CellTiter-Glo luminescence, primary screen. LL 47 human lung fibroblast viability, ATP luminescence; active compounds read low. viability, % at 10 µM. hit rate 1.1% among 85,000;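 active = viability at or below 50% in the single dose screen; inactive = viability above 50%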;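 also: compound exposure lasted 72 h before the ATP readout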
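Material: human lung fibroblast line LL 47, low passage; Evaluation: viability percentage against median untreated-cell control; Buffer or medium: 15% FBS in IMEM; Incubation: 72 h compound exposure at 37 °C after overnight plating; Dosing: 0.1% DMSO in all compound wells; Measured by: CellTiter-Glo luminescence.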
HUVEC inhibit: inhibitors of HUVEC proliferation, primary screen, cell-based, 384-well | viability, % at 10 µM (by protocol) | AID 648, 2007 | hit rate 1.1% among 86,000 | CellTiter-Glo luminescence, 72 h; active compounds read low;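 active = viability at or below 30%; inactive = viability above 30%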
A number is an active result; . = inactive; / = no result shown. Hits are enriched below; roughly 6.4% of the tested compounds scored in any of these assays.

SMILES	Ecoli WT expand	Ecoli tolC	H69AR inhibit	Jurkat viability	Fibroblast inh	HUVEC inhibit
CCc1ccc(C(=O)CSc2n[nH]c(-c3ccncc3)n2)cc1	.	/	.	/	.	.
CCOc1ccc(OCCCCN2CCCC2)cc1	.	/	.	/	.	.
CCOc1ccc(-n2ccnc2SCC(=O)NCc2ccc3c(c2)OCO3)cc1	.	.	.	.	.	.
O=C1C=C(O)CC(c2ccco2)C1 (stereo not drawn)	.	.	.	/	.	.
COc1cccc(-c2nc(-c3ccc(NC(=O)Cc4ccccc4OC)cc3)no2)c1	.	.	.	.	.	.
COC(=O)CN1C(c2ccccc2)=Nc2ccc(Cl)cc2C1c1ccccc1 (stereo not drawn)	.	/	/	/	/	/
Cn1c(=O)c2c(SCc3cccnc3)nc(CC(C)(C)C)nc2n(C)c1=O	.	97	.	.	.	.
CCN1/C(=C/c2ccc3cccc(C)c3[n+]2CC)Sc2ccccc21	72	/	/	/	/	/
CCCCOc1ccc(C(=O)N2CCCCCC2)cc1	.	.	.	.	.	.
CCN1C(=O)/C(=C/c2ccc(C)s2)NC1=S	.	/	4.1	/	.	.
Cc1cccc(C)c1NC(=O)C/C(N)=N/O	.	/	/	/	/	/
CCOC(=O)N1CCC(NC(=O)CC(NS(=O)(=O)c2ccc(Cl)cc2)c2ccco2)CC1 (stereo not drawn)	.	.	.	.	.	.
Oc1ccccc1N=Cc1ccc[nH]1	.	.	35	.	.	.
CCNc1nc(NCC)nc(-n2nc(C)cc2C)n1	.	.	4.7	.	.	.
Cc1cccc(OCCCN2CCCCCC2)c1	.	.	.	.	.	.
Cc1ccc(S(=O)(=O)Nc2cccc3cccnc23)cc1	.	/	1.9	/	5.8	.
COc1ccc2c(c1)CCc1c(C(=O)N3CCCc4ccccc43)noc1-2	.	70.8	.	.	.	.
Cc1cc(NS(=O)(=O)c2ccc(NC(=O)COc3ccccc3C(C)C)cc2)no1	.	61.9	.	.	.	.
CCOc1cc(/C=C2/C(=O)N(c3ccccc3)N=C2C)ccc1OC(=O)c1cccs1	.	/	/	/	/	/
Cc1c(C(=O)Nc2cnccn2)oc2ccccc12	.	.	38.0	.	.	.
COc1ccc(S(=O)(=O)N(C)CC(=O)NCc2cccnc2)cc1C	.	.	.	.	.	.
Cc1cc(NC(=O)c2cc3nc4c(c(C(F)(F)F)n3n2)CCc2ccccc2-4)no1	/	.	29	.	.	.
O=C1C2C3C=CC(CO)(O3)C2C(=O)N1c1ccccc1-c1ccccc1 (stereo not drawn)	.	.	3.9	60.8	8.3	.
CC1=C(C(=O)Nc2ccccc2C)C(c2ccc(C)o2)N2C(=O)CSC2=N1 (stereo not drawn)	.	.	.	.	.	.
COc1ccc(/C=N/NC(=O)C2c3ccccc3Oc3ccccc32)c(OC)c1	.	/	/	/	/	/
SMILES	Ecoli WT expand	Ecoli tolC	H69AR inhibit	Jurkat viability	Fibroblast inh	HUVEC inhibit
O=C(O)CCc1n[nH]c(=S)[nH]c1=O	.	.	/	.	/	/
CC(=O)C(C(C)=O)c1c(Cl)c(O)c(O)c2c(C(=O)c3ccccc3)coc12	.	.	1.6	49	47	.
c1ccc(-c2nc3cc4ccccc4cc3[nH]2)nc1	.	/	16	/	.	.
CC(C)(C)OC(=O)NC(CCCCNC=O)C(=O)O (stereo not drawn)	.	.	.	.	.	.
O=C(CC1Sc2ncnn2C1=O)Nc1ccccc1 (stereo not drawn)	.	/	.	/	.	.
CCOC(=O)c1c(NC(=O)CSc2nnnn2-c2ccc(OC)cc2)sc(C)c1C	.	/	30	/	.	.
CCOc1cccc2cc(-c3cn4cc(C)ccc4n3)c(=O)oc12	.	.	/	.	24.2	.
Cc1ccc(NCN2C(=O)C3C4C=CC(C4)C3C2=O)cc1 (stereo not drawn)	.	.	.	.	.	.
COCCCNC(=O)c1cc2c(-c3ccc(Cl)cc3)nn(C)c2s1	.	.	.	.	.	.
CN1CCN(c2ccc(Cl)cc2NC(=O)c2ccc(S(=O)(=O)N3CCCCCC3)cc2)CC1	.	.	2.5	.	.	.
O=C(Nc1ccc(N2CCN(C(=O)c3ccccc3)CC2)c(Cl)c1)c1ccco1	.	.	.	.	.	.
CCOC(=O)c1c(C)c(C(=O)Nc2ccc3c(c2)OCCO3)c(C)n1CC	.	.	19.8	48.5	.	.
Cc1cc(C)c2c(n1)nn1c(N3CCN(c4ccccc4C)CC3)cc(C)nc21	/	.	36.9	.	.	.
C(=C\c1ccccc1)/CN1CCN(c2ncnc3c2oc2ccccc23)CC1	.	100	.	/	.	.
N#CC1=C(N)SC(N)=C(C#N)C1CCC1CCCCC1	.	99	.	.	.	.
CC1CCCCN1c1nc(-c2ccncc2)nc2ccccc12 (stereo not drawn)	.	100	.	.	.	.
COC(=O)c1cc(-c2ccccc2)sc1NC(=O)c1cc(C)on1	/	.	.	.	.	.
COC(=O)c1sc2ccccc2c1-n1cccc1C(=O)C(=O)Nc1ccc(OC)cc1	.	/	/	/	/	/
CC(C)(C)c1ccc(Cn2nnc3c(=O)[nH]c(C4CCN(C(=O)Cc5cccs5)CC4)nc32)cc1	.	.	.	.	.	.
COc1ccc(CCNC(=O)CN2C(=O)C3(OCCCO3)c3ccccc32)cc1OC	.	.	.	.	.	.
Cc1ccc(NC(=O)CCc2ccc(S(=O)(=O)N3CCOCC3)cc2)c(C)c1	.	/	/	/	/	/
Cc1ccc2[nH]c3c(c2c1)CCCC3C(N)=O (stereo not drawn)	/	.	.	/	.	.
O=C(Nc1ccccc1N1CCN(c2ccc(F)cc2)CC1)c1ccccc1	.	.	.	.	.	.
CCOC(=O)c1csc(Nc2nc3ccc(F)cc3s2)n1	.	88	/	.	/	/
COc1ccccc1-c1c(C)nn2c(N3CCCCCC3)cc(C)nc12	.	.	/	.	/	/
Cn1c(=O)c2c3c(sc2n2c(SCc4ccccc4)nnc12)CCCC3	/	.	/	/	/	/
O=C(Nc1ccc2nn(-c3ccccc3)nc2c1)c1ccc2c(c1)OCCO2	.	.	.	.	/	.
CC(C)(C)n1nnnc1C(c1cccs1)N(Cc1ccccc1)Cc1cccnc1 (stereo not drawn)	.	80	.	.	.	.
O=C(O)CC1CCS(=O)(=O)C1 (stereo not drawn)	.	.	.	.	.	.
CCOC(=O)CSC1=C(C#N)C(c2ccc3c(c2)OCO3)CC(=O)N1 (stereo not drawn)	.	.	23	/	.	.

Compound activity deposited in PubChem BioAssay by several laboratories.
